Arrestin-AP2 inh – inhibitors of human beta-arrestin and AP2 interaction. FITC-arrestin peptide / GST-AP2 beads, flow cytometry; AP2 beta2 appendage carries R879A mutation. inhibition, % at 10 µM. 340,000 tested, 0.31% active. AID 504490;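 active means inhibition above a set limit, near 3 SD of compounds lacking own fluorescence, cut at about 54% in these data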
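Material – AP2 appendage R879A on GSH beads · Buffer or medium – PBS with 0.05% Tween 20 and 0.1% BSA · Probe or stimulus – fluorescein-tagged arrestin peptide at 50 nM final · Incubation – compound with beads 12 min RT, then probe 1 h RT · Detection – high-throughput flow cytometry of beads, ex 488, em 535 nm · Evaluation – percent response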
m5-HT2A agonist – activates the mouse 5-HT2A serotonin receptor; 360,000 tested, 0.66% active; CHO-K1 mHTR2A beta-arrestin complementation, luminescence; percent of 30 µM serotonin response; P35363; activation, % at 7.6 µM; AID 624169;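 active means activation above a run cutoff, the mean activation of all tested compounds plus 3 SD, cut at about 14% in these data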
CendR NRP1 mod – alters CendR peptide binding to human NRP-1; O14786; FAM-RPARPAR peptide binding to NRP-1, fluorescence polarization; inhibition, % at 25 µM; 360,000 tested, 0.85% active; AID 602438;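 active means inhibition or corrected inhibition above about 18%, plus a signal ratio from 0.5 to 1.5, limit read from the data, passing the limit was not always enough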
M18AAP inhibitor – PfM18AAP enzyme inhibition; 290,000 tested, 1.2% active; inhibition, % at 7.35 µM; AID 1822; recombinant PfM18AAP, H-Glu-NHMec fluorogenic cleavage;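 active means inhibition above the campaign mean inhibition over all tested compounds plus 3 SD, cut at about 28% in these data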
Lipid droplet – hepatic lipid droplet formation modulation | AML12 mouse hepatocytes, oleate lipid droplets, BODIPY imaging | inhibition, % at 6.5 µM | 240,000 tested, 0.4% active;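 active means lipid droplet intensity inhibited by at least 50%, with more than 500 cells counted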
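Assay system: AML12 mouse liver cells | Compound: 6.5 µM single-point dosing | Schedule: Overnight exposure | Technique: Fluorescence imaging, 20x objective, two fields per well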
sPLA2-III inh – Blocks human group III sPLA2 activity | Q9NZ20 | QFRET BODIPY PC-A2 liposome hydrolysis, fluorescence | inhibition, % at 12.2 µM | 370,000 tested, 0.56% active | AID 743126;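 active means inhibition above mean plus 3 SD of compounds lying within the high and low control bounds, cut at about 19% in these data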
Target sequence (Q9NZ20 whole entry, looked up): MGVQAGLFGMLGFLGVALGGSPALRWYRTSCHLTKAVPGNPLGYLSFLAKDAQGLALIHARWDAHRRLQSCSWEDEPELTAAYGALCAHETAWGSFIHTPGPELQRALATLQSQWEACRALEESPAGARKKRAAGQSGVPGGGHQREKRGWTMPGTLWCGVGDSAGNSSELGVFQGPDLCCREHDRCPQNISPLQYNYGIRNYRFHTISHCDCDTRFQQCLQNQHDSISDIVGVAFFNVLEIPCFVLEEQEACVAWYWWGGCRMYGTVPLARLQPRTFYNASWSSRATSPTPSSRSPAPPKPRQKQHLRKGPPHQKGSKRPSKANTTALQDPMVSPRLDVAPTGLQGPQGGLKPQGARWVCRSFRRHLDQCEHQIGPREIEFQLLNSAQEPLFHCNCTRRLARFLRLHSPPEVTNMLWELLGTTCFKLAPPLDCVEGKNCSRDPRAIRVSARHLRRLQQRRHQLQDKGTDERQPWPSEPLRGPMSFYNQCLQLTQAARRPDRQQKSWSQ
sPLA2 confirm – human GIII-sPLA2 inhibition, confirmation | 2,000 tested, 34% active | shares compounds with sPLA2-III inh | AID 743280 | recombinant hGIII-sPLA2, BODIPY PC-A2 QFRET fluorescence | inhibition, % at 12.2 µM;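 active means mean inhibition across triplicates above the hit cutoff set in the earlier primary screen, cut at about 19% in these data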
BODIPY interf – optically interferes with 535nm fluorescence in sPLA2 counter-screen; inhibition, % at 12.2 µM; BODIPY FL product fluorescence interference, QFRET; 2,000 tested, 8.5% active; shares compounds with sPLA2-III inh;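 active means average inhibition above the solvent-only control mean plus 3 SD, cut at about 6% in these data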
Of the large screens only hits and unclear results are named; the others gave an inactive call (follow-up assays come after a bar, where shown); ! = not active in a repeat. A selection: hits, their analogues and other compounds. The true share with any hit is near 3.3%.

COc1ccccc1N/C(=N/S(=O)(=O)c1ccc(C)cc1)c1ccccc1	none
COc1ccc(NC(=O)COC(=O)CC23CC4CC(CC(C4)C2)C3)c([N+](=O)[O-])c1	none
O=C1C=C(c2ccc(CO)cc2)C[C@@H](c2ccc(F)cc2)C1	none (no result: Arrestin-AP2 inh, M18AAP inhibitor, Lipid droplet)
CN1C(=O)C(=C2CCCCCC2)SC1=S	none (no result: Lipid droplet)
Cc1cccc(NC(=S)NCCCN2CCOCC2)c1	sPLA2-III inh 19 | sPLA2 confirm inactive | BODIPY interf inactive
COc1ccc(CN2CCc3c([nH]c4ccccc34)C2)cc1Br	sPLA2-III inh 27 (no result: Lipid droplet) | sPLA2 confirm inactive | BODIPY interf inactive
COC(=O)c1ccc(CCc2cc(O)c(Br)cc2O)cc1	sPLA2-III inh 30 (no result: M18AAP inhibitor, Lipid droplet) | sPLA2 confirm inactive | BODIPY interf inactive
O=C(COC(=O)CCN1C(=O)C2CC=CCC2C1=O)Nc1ccc([N+](=O)[O-])cc1 (configuration not stated)	none (no result: M18AAP inhibitor, Lipid droplet)
C=CCOc1c(CNc2ccc3[nH]c(=O)[nH]c3c2)cccc1OC	none
C/C(=N\NC(=O)CSCc1ccc([N+](=O)[O-])cc1)c1ccccc1O	sPLA2-III inh 21 | sPLA2 confirm inactive | BODIPY interf inactive
O=C1c2[nH]nc(-c3ccccc3)c2C(c2cccc(C(F)(F)F)c2)N1c1ccccc1 (configuration not stated)	none (no result: Arrestin-AP2 inh, m5-HT2A agonist, CendR NRP1 mod, M18AAP inhibitor, Lipid droplet)
CN1C(=O)C2(c3ccccc31)c1c(oc3ccccc3c1=O)C(=O)N2CCCO (configuration not stated)	sPLA2-III inh 21 | sPLA2 confirm inactive | BODIPY interf inactive
CC(C)C(NC(=O)/C=C/c1cccc([N+](=O)[O-])c1)C(C)C	none
COC(=O)[C@]12C[C@H](CC(=O)NCc3cccc4ccccc34)C(=O)N(Cc3ccc4c(c3)OCO4)C1=C[C@H](C(C)C)O[C@@H]2C1CC1	none (no result: Arrestin-AP2 inh, m5-HT2A agonist, CendR NRP1 mod, M18AAP inhibitor, Lipid droplet)
CC(=O)Nc1ccc(S(=O)(=O)NC2=C(N3CCN(Cc4ccccc4)CC3)C(=O)c3ccccc3C2=O)cc1	sPLA2-III inh 21! | sPLA2 confirm 25 | BODIPY interf inactive
Cc1cc(C)cc(NCc2cc3c(cc2[N+](=O)[O-])OCO3)c1	none (no result: Lipid droplet)
Cc1cc(N(C)C)ccc1N=Nc1ccc2ncccc2c1	sPLA2-III inh 23 | sPLA2 confirm 23 | BODIPY interf inactive
COc1ccccc1Nc1nc(-c2c(C)[nH]c3ccccc23)cs1	sPLA2-III inh 20 | sPLA2 confirm 20 | BODIPY interf 9.8
COCCn1cnc2c(c1=O)c1nc3ccccc3nc1n2/N=C/c1ccco1	sPLA2-III inh 19 | sPLA2 confirm inactive | BODIPY interf inactive
CC(C)N1C(=O)c2ccccc2NC(=O)C1C(=O)NCc1cccc(C(F)(F)F)c1 (configuration not stated)	none (no result: Arrestin-AP2 inh, M18AAP inhibitor, Lipid droplet)
c1ccc(CCNc2ccccn2)nc1	none (no result: M18AAP inhibitor, Lipid droplet)
C[C@@H]1CN([C@H](C)CO)C(=O)c2cc(NS(=O)(=O)c3ccccc3)ccc2O[C@@H](C)CCCCO[C@@H]1CN(C)Cc1ccc(Cl)c(Cl)c1	none (no result: Arrestin-AP2 inh, m5-HT2A agonist, CendR NRP1 mod, M18AAP inhibitor, Lipid droplet)
CCCCCNC(=O)C(c1ccnc2ccccc12)n1c(=O)c(-c2cc3ccccc3[nH]2)nc2ccccc21 (configuration not stated)	none (no result: Arrestin-AP2 inh, M18AAP inhibitor, Lipid droplet)
Cc1ccc2c(c1)c(C)c(C)n2CC(O)CN1CCCCC1C (configuration not stated)	sPLA2-III inh 22 (no result: Lipid droplet) | sPLA2 confirm 20 | BODIPY interf inactive
O=C1CCCN1c1nccs1	sPLA2-III inh 20 | sPLA2 confirm inactive | BODIPY interf inactive
CCOc1ccc(NC(=O)COC(=O)C23CC4CC(CC(C4)C2)C3)c([N+](=O)[O-])c1	sPLA2-III inh 21 | sPLA2 confirm inactive | BODIPY interf inactive
Fc1ccc2nc(Nc3nc4cc5c(cc4s3)OCCO5)sc2c1	sPLA2-III inh 24 | sPLA2 confirm inactive | BODIPY interf 6.5
